From ChEMBL document CHEMBL1143519, “2-Piperazinecarboxamides as potent and selective melanocortin subtype-4 receptor agonists” (Bioorg Med Chem Lett, 2005)
pEC50, pIC50: −log10 of the molar value.

What was measured:
Melanocortin receptor 4 [1] = target: T1, Melanocortin receptor 4 (Homo sapiens, UniProt P32245); experiment: Inhibitory concentration to displace [125I]NDP-alpha-MSH from human melanocortin 4 receptor expressed in CHO cells; Control 19 nM; format: cell-based
[2] = target: Melanocortin receptor (M3 and M4) (Homo sapiens) (UniProt P32245+P41968); experiment: Selectivity for human melanocortin 3 receptor over melanocortin 4 receptor expressed in CHO cells; control 1 nM; format: cell-based
[3] = Selectivity for human melanocortin 3 receptor over melanocortin 5 receptor expressed in CHO cells; control 6 nM; format: cell-based
Melanocortin receptor 5 [4] = target: T2, Melanocortin receptor 5 (Homo sapiens, UniProt P33032); experiment: Concentration of compound at 50% maximum cAMP accumulation mediated by human melanocortin 5 receptor; format: functional
Melanocortin receptor 4 [5] = target: T1, Melanocortin receptor 4; experiment: Concentration of compound at 50% maximum cAMP accumulation mediated by human melanocortin 4 receptor; format: functional
Rattus norvegicus = organism: Rattus norvegicus; experiment: Covalent binding to rat microsomal proteins after 30 min of incubation with [3H]-compound in the presence of NADPH (n=3); format: functional
How it was run: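 Tritium-labelled compound was incubated for 30 min with rat liver microsomes plus NADPH. Radioactivity bound covalently to microsomal protein was expressed as pmol equivalents per mg protein. Values are mean ± standard deviation of n = 3.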

Melanocortin receptor 5 [6] = target: T2, Melanocortin receptor 5; conditions: at 10 µM
Melanocortin receptor 3 [7] = target: T3, Melanocortin receptor 3 (Homo sapiens, UniProt P41968); conditions: at 10 µM
Melanocortin receptor 4 [8] = target: T1, Melanocortin receptor 4; conditions: at 10 µM
Melanocortin receptor 3 [9] = target: T3, Melanocortin receptor 3; experiment: Concentration of compound at 50% maximum cAMP accumulation mediated by human melanocortin 3 receptor; format: functional

T3 sequence (P41968 whole entry): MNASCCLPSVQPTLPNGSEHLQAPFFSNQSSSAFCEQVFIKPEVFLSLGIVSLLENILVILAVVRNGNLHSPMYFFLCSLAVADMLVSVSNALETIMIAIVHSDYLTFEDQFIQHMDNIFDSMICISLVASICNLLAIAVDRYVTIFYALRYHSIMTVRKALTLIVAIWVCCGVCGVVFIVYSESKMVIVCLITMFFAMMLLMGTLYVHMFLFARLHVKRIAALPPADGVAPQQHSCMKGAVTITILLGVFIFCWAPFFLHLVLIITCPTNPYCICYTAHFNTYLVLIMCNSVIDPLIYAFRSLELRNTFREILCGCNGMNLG
T1 sequence (P32245 whole entry): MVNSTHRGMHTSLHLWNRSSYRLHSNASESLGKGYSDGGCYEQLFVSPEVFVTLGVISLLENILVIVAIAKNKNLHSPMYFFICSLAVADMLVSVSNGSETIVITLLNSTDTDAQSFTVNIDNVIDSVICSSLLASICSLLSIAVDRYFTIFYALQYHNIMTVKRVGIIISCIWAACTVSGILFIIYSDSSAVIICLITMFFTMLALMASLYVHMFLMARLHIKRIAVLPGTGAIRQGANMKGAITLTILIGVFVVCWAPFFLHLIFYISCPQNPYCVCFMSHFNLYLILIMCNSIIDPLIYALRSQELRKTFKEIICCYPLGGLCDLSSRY
T2 sequence (P33032 whole entry): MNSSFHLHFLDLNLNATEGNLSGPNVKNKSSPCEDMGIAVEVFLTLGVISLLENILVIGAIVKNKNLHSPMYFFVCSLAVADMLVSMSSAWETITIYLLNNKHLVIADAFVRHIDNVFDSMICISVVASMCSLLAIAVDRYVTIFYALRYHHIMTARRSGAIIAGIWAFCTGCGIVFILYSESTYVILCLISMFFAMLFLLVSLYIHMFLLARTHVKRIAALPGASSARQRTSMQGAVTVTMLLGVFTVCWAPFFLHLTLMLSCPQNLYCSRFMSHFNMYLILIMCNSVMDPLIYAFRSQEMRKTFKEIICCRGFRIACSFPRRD

SMILES	pIC50 (Melanocortin receptor 4 [1])	Selectivity [2]	pEC50 (Melanocortin receptor 5 [4])	pEC50 (Melanocortin receptor 4 [5])	Activity (Rattus norvegicus)	Accumulation (Melanocortin receptor 5 [6])	Accumulation (Melanocortin receptor 3 [7])	Accumulation (Melanocortin receptor 4 [8])	pEC50 (Melanocortin receptor 3 [9])	Selectivity [3]
C[C@H]1CN[C@H](C(=O)N[C@H](Cc2ccc(F)cc2)C(=O)N2CCC(C(=O)NC(C)(C)C)(C3CCCCC3)CC2)CN1	8.22	86	6.06	8.10	50	42%	6%	79%		87
CC(C)(C)NC(=O)C1(C2CCCCC2)CCN(C(=O)[C@@H](Cc2ccc(F)cc2)NC(=O)[C@@H]2CN[C@H](C3(C)CC3)CN2)CC1	7.62	49	6.04	7.03		56%	5%	69%		23
CC(C)C1CNC[C@@H](C(=O)N[C@H](Cc2ccc(F)cc2)C(=O)N2CCC(C(=O)NC(C)(C)C)(C3CCCCC3)CC2)N1 (some centres undefined)	7.96	81		7.74	216	10%	4%	92%		105
CC[C@H]1CN[C@H](C(=O)N[C@H](Cc2ccc(F)cc2)C(=O)N2CCC(C(=O)NC(C)(C)C)(C3CCCCC3)CC2)CN1C	8.52	116	6.35	8.70		56%	29%	85%	6.82	192
CC[C@H]1CN[C@H](C(=O)N[C@H](Cc2ccc(F)cc2)C(=O)N2CCC(C(=O)NC(C)(C)C)(C3CCCCC3)CC2)CN1	8.52	152	6.15	8.30		43%	9%	89%		126
CC(C)[C@@H]1CN[C@H](C(=O)N[C@H](Cc2ccc(F)cc2)C(=O)N2CCC(C(=O)NC(C)(C)C)(C3CCCCC3)CC2)CN1	7.70	61	5.85	7.38		41%	6%	77%		49
CC(C)[C@H]1CN[C@H](C(=O)N[C@H](Cc2ccc(F)cc2)C(=O)N2CCC(C(=O)NC(C)(C)C)(C3CCCCC3)CC2)CN1	8.40	140	6.47	8.52	107	49%	8%	82%		116
CC(C)(C)NC(=O)C1(C2CCCCC2)CCN(C(=O)[C@@H](Cc2ccc(F)cc2)NC(=O)[C@@H]2CN[C@@H](C(C)(C)C)CN2)CC1	8.30	116	6.44	8.15		46%	11%	99%		39
CC(C)(C)NC(=O)C1(C2CCCCC2)CCN(C(=O)[C@@H](Cc2ccc(F)cc2)NC(=O)[C@@H]2CN[C@@H](C3(C)CC3)CN2)CC1	8.30	99	6.52	8.15		62%	10%	95%		40
CC(C)(C)NC(=O)C1(C2CCCCC2)CCN(C(=O)[C@@H](Cc2ccc(F)cc2)NC(=O)[C@@H]2CNC3(CC3)CN2)CC1	7.77	42	5.72	7.39		36%	6%	53%		61

The next lines start with results.

pIC50 (Melanocortin receptor 4 [1])	Selectivity [2]	pEC50 (Melanocortin receptor 5 [4])	pEC50 (Melanocortin receptor 4 [5])	Activity (Rattus norvegicus)	Accumulation (Melanocortin receptor 5 [6])	Accumulation (Melanocortin receptor 3 [7])	Accumulation (Melanocortin receptor 4 [8])	pEC50 (Melanocortin receptor 3 [9])	SMILES	Selectivity [3]
				2150					CC(C)N(C(=O)C1(C2CCCCC2)CCN(C(=O)[C@@H](Cc2ccc(F)cc2)NC(=O)[C@@H]2CN(C)CCN2)CC1)C(C)C	
7.34	36	5.62	6.48		36%	8%	58%		CC[C@@H]1CN[C@H](C(=O)N[C@H](Cc2ccc(F)cc2)C(=O)N2CCC(C(=O)NC(C)(C)C)(C3CCCCC3)CC2)CN1C	49
7.60	42	5.85	7.44		33%	4%	67%		CC(C)(C)NC(=O)C1(C2CCCCC2)CCN(C(=O)[C@@H](Cc2ccc(F)cc2)NC(=O)[C@@H]2CN[C@H](C3CC3)CN2)CC1.CC(F)(F)C(=O)O	65
7.40	59		6.82		45%	6%	69%		CC[C@@H]1CN[C@H](C(=O)N[C@H](Cc2ccc(F)cc2)C(=O)N2CCC(C(=O)NC(C)(C)C)(C3CCCCC3)CC2)CN1	75
7.54	48	6.00	7.04		54%	5%	77%		CC(C)(C)NC(=O)C1(C2CCCCC2)CCN(C(=O)[C@@H](Cc2ccc(F)cc2)NC(=O)[C@@H]2CN[C@H](C(C)(C)C)CN2)CC1	26
8.10	119	6.12	8.30	103	44%	9%	102%		CC(C)(C)NC(=O)C1(C2CCCCC2)CCN(C(=O)[C@@H](Cc2ccc(F)cc2)NC(=O)[C@@H]2CN[C@@H](C3CC3)CN2)CC1	59
